Bioassay records (PubChem BioAssay)
Rows were chosen to be rich in hits. Some 3.3% of all compounds tested hit in one or more screens of this group.
ABCB6 inh MLPCN = inhibitors of human ABC transporter ABCB6; K562-ABCB6 porphyrin accumulation, flow cytometry, 1 h; hits give low values; fluorescence ratio to DMSO, % at 10 µM; 0.19% of 360,000 active; AID 602162;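 active = fluorescence ratio to DMSO below 75%, the collection mean minus 3 SD; inconclusive = too few cells collected in the well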;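 note: signal is porphyrin accumulated inside mitochondria; lower ratio means ABCB6 inhibition with less porphyrin fluorescence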
CendR NRP1 mod = modulators of CendR peptide binding to human neuropilin-1; O14786; AID 602438; 0.85% of 360,000 active; inhibition, % at 25 µM; FAM-RPARPAR peptide binding to NRP-1, fluorescence polarization;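 active = inhibition or corrected inhibition above about 18%, plus a signal ratio from 0.5 to 1.5, limit read from the data, passing the limit was not always enough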
Myeloid diff MLP = promotes myeloid progenitor differentiation; ER-HoxA9 myeloid progenitors, lysozyme-GFP differentiation, flow cytometry; calls only at 10 µM; 1% of 360,000 active; AID 624256;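 active = normalized GFP-positive differentiation at or above the plate's own cutoff, the solvent-only control mean plus 3 SD; inconclusive = no clear call, values can overlap the other calls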;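 note: cells exposed to compound for four days before flow analysis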
Arrestin-AP2 inh = inhibitors of human beta-arrestin and AP2 interaction; FITC-arrestin peptide / GST-AP2 beads, flow cytometry; AP2 beta2 appendage carries R879A mutation; inhibition, % at 10 µM; 0.31% of 340,000 active; AID 504490;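 active = inhibition above a set limit, near 3 SD of compounds lacking own fluorescence, cut at about 54% in these data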
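System: GST-AP2 R879A glutathione beads. Medium: PBS with 0.05% Tween 20 and 0.1% BSA. Also added: FITC-arrestin peptide, 50 nM. Incubation: 12 min plus 1 h, RT. Measured by: high-throughput flow cytometry of beads, ex 488, em 535 nm. Evaluation: percent drop in bead-associated FITC signal.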
Exocytosis inh = lytic granule exocytosis inhibition | inhibition, % at 10 µM | AID 651702 | TALL-104 LAMP-1 surface exposure, flow cytometry; cells stimulated with thapsigargin and PMA | 0.66% of 360,000 active;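 active = inhibition above about 55%, limit read from the data; inconclusive = no clear call, values can overlap the other calls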
ATG4B inh = blocks human ATG4B protease cleavage of LC3 substrate; ATG4B cleavage of LC3-PLA2, NBD-HPC fluorescence, 1 h; inhibition, % at 8.33 µM; 0.51% of 340,000 active; in the data active = inhibition above about 40%
Target sequence (Q9Y4P1 whole entry, looked up): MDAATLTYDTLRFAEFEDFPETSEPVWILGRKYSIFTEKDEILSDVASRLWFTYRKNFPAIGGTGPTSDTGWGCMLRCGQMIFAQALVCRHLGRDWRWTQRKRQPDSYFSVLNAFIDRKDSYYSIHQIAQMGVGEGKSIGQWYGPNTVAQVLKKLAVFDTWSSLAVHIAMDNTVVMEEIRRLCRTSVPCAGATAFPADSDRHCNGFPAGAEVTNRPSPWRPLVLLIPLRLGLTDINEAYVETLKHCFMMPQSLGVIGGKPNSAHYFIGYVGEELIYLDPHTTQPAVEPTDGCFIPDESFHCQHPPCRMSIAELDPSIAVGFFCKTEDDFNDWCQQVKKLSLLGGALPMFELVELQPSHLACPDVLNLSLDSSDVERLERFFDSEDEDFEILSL
Of the large screens only hits and unclear results are named; the others gave an inactive call.

CCCCC/C=C\C/C=C\C/C=C\CCCCC(=O)O	Myeloid diff MLP active
CCc1ccccc1NC(=O)NC1CC2CCC(C1)N2Cc1ccco1 (stereo unspecified)	CendR NRP1 mod 19.7
Cc1ccc(Nc2nc(N/N=C/c3c[nH]c4ccccc34)nc(N3CCOCC3)n2)cc1	Exocytosis inh 63
CCOc1ccc(/C=C/[N+](=O)[O-])c2ccccc12	Exocytosis inh 101.5
N#Cc1ccc(-c2cccnc2)nc1SCC(=O)c1ccccc1	Myeloid diff MLP active
COC(=O)c1ccc(CCc2cc(O)ccc2O)cc1	none (no result: Myeloid diff MLP)
CCOC(=O)Cn1cnc2c(cnn2-c2ccccc2)c1=O	none
Cn1c(=O)c2[nH]c(-c3ccccc3)c(O)c2n(C)c1=O	CendR NRP1 mod 36
CCc1cc(C(=O)NCC(C)(C)N2CCOCC2)sc1C	none
CC(C)[C@@H]1Cc2[nH]c(=O)[nH]c(=O)c2[C@H](C)O1	none (no result: Arrestin-AP2 inh, ATG4B inh)
CCN(CC(=O)Nc1ccc(NC(C)=O)cc1)C(=O)c1cc2c(s1)CCCCC2	none
O=C(COC(=O)Cc1ccc(Cl)cc1)Nc1cc(S(=O)(=O)N2CCOCC2)ccc1N1CCCC1	CendR NRP1 mod 44
COc1ccc(Cl)cc1NC(=S)N(CCN1CCOCC1)C1CCN(C(C)=O)CC1	none
Nc1c(C(=O)Nc2nc3ccccc3s2)sc2nc(-c3cccs3)ccc12	Myeloid diff MLP active
Cc1cc(/C=C(\C#N)C(=O)OCC(=O)Nc2ccc(OC(F)F)cc2)c(C)n1CC(C)C	none
NNC(=O)c1ccc(Oc2cc(Cl)cc(Cl)c2)o1	Myeloid diff MLP active
O=C(/C(=C/c1ccc(Cl)cc1)c1nc2ccccc2[nH]1)c1ccccc1	Myeloid diff MLP active
O=C(Nc1nc(-c2cccs2)cs1)c1ccc(S(=O)(=O)N2CCCCC2)cc1	none
CCN(C(=O)CSc1n[nH]c(-c2ccc(OC)cc2)n1)c1c(N)n(Cc2ccccc2)c(=O)[nH]c1=O	Myeloid diff MLP active
Cc1ccc(Cl)cc1S(=O)(=O)N1CCC(C(=O)NC2CCN(Cc3ccccc3)CC2)CC1	none
CSc1nc2ccccc2cc1/C=C(\C#N)c1ccccc1	none (no result: Myeloid diff MLP)
CC(=O)Nc1cc(F)c2c(c1F)Cc1cc(F)ccc1-2	CendR NRP1 mod 24
COc1ccc2c(c1)SCCC2=O	none
N#Cc1ccc(-c2ccccc2)nc1SCC(=O)c1cccc(Cl)c1	Myeloid diff MLP active
CCCNC(=O)c1ccc2c(=O)c(O)c(-c3ccsc3)[nH]c2c1	Myeloid diff MLP active
CCC(C)Sc1cc(-c2nc3ccccn3c2NC2CCCCC2)ccc1OC (stereo unspecified)	none
CCOc1ccccc1N1CCN(C(=O)c2ccncc2)CC1	CendR NRP1 mod 43.2 (no result: Myeloid diff MLP)
CCOC(=O)c1ccc(NC(=O)Nc2ccn(C)n2)cc1	Myeloid diff MLP active
Cc1cccn2c(=O)c3cc(C(N)=S)c(=N)n(CCCOC(C)C)c3nc12	Myeloid diff MLP active
CC(C)(CNC(=O)c1ccc(NS(=O)(=O)c2ccc(F)cc2)cc1)N1CCOCC1	none
CCCCCCCCN1C(=O)[C@H](CC(=O)NCCCOCCCC)C[C@@]2(C(=O)OC)CCCCC=C12	none (no result: Arrestin-AP2 inh, ATG4B inh)
CCCc1c(-c2cccc(Cl)c2)ncn1CCc1ccccc1OC	none (no result: Arrestin-AP2 inh, ATG4B inh)
CCOC(=O)C1CCN(C(=O)c2ccccc2NC(=O)c2ccc(Br)cc2)CC1	none
O=C(N/N=C/c1ccc(N2CCOCC2)s1)c1ccccc1Cl	none
CC(CC(=O)NC1CCCCC1)S(=O)(=O)c1ccc2c(c1)NC(=O)CO2 (stereo unspecified)	none
COc1ccc(OCC(O)CN2C(=O)c3ccccc3C2=O)cc1 (stereo unspecified)	Myeloid diff MLP active
CN1CCc2cc3c(c4c2[C@H]1[C@H](O)c1ccccc1-4)OCO3	CendR NRP1 mod 46.7
Cc1ccc(C(=O)OCCn2cc(C#N)c(=O)[nH]c2=O)cc1	CendR NRP1 mod 26.6
Cc1ccc(/C=C/C(=O)NCCc2cccc(Cl)c2)o1	Exocytosis inh 64
CCOC(=O)c1c(C)[nH]c(C)c1C(=O)CSc1nnc(-c2ccco2)n1Cc1ccccc1	none
c1ccc(-c2sc3ccccc3c2-c2ccc(OCCN3CCOCC3)cc2)cc1	none
Cc1ccc(NC(=O)Nc2cccc([N+](=O)[O-])c2)cc1F	none
CCOC(=O)C[C@H]1c2ccc(C(F)(F)F)cc2S(=O)(=O)N1C(C)(C)C	CendR NRP1 mod 22
Cn1c(=O)c2[nH]c(SCCN3CCCCC3)nc2n(C)c1=S	CendR NRP1 mod 20
O=C(NC1CCCC1)C(c1ccncc1)N(Cc1ccccc1)C(=O)Cc1cccs1 (stereo unspecified)	none
CCOc1ccc(S(=O)(=O)NC2=NCCCCC2)cc1	CendR NRP1 mod 18
Cc1cc(C(=O)C(C)OC(=O)c2ccc(NC(=O)CC#N)cc2)c(C)n1-c1ccccc1 (stereo unspecified)	Myeloid diff MLP active
CCCC(=O)NCC(c1cccs1)S(=O)(=O)c1ccc(Cl)cc1 (stereo unspecified)	Myeloid diff MLP active
O=C(Cc1ccccc1)Nc1ccc(C(=O)NCC2COc3ccccc3O2)cc1 (stereo unspecified)	none
CCOC(=O)/C(C#N)=C\C=C1C=CN(C)C=C1	Myeloid diff MLP active
O=S1(=O)CCOC[C@H](Cc2ccccc2)N1Cc1ccccc1F	CendR NRP1 mod 28
COc1ccccc1NC(=O)C(C)N(C)CC(=O)Nc1cccc2ccccc12 (stereo unspecified)	none
Cc1cc(C)cc(N(CC(=O)NC2CCCCC2)C(=O)CCCC(=O)Nc2ccccn2)c1	none
O=C(CCCCCCN1C(=O)c2ccccc2C1=O)NC1CCCCC1	none
CCN(CC(=O)Nc1c(F)cccc1F)C(=O)C(C)SCc1nc2sc(C)c(C)c2c(=O)[nH]1 (stereo unspecified)	none
Cc1ccc(C2CN(C)C3(C(=O)Nc4ccccc43)C23COc2ccccc2C3=O)cc1 (stereo unspecified)	CendR NRP1 mod 40
COc1ccc(Cl)cc1C(=O)NC(=S)Nc1nc(C)cc(C)n1	none
Cc1ccc(OCC(=O)N2N=C(c3ccc(Cl)cc3)CC2c2ccco2)c([N+](=O)[O-])n1 (stereo unspecified)	none
O=C(NC(=O)N1CCCCC1)c1ccccc1	CendR NRP1 mod 26.5
CCCCc1cc(=O)oc2cc(C)cc(OC(C)C(=O)NCc3cccnc3)c12 (stereo unspecified)	none
